In ChEMBL document CHEMBL2034844, “Novel multi-functional nitrones for treatment of ischemic stroke” (2012) one finds Activity data, which are given here for 9 molecules.

Active and inactive are the calls of the source. The rule behind the calls is not given here.

The test system of assay [1] is Neuron. Kind of assay: Neuroprotective activity against t-BHP-induced rat cerebellar granule neuronal damage at 1000 uM preincubated for 30 mins prior t-BHP challenge measured after 4 hrs by MTT assay (reference value: 49.4%). The class given is functional. A general note: Tetrazolium assays rely on reduction of a dye to a coloured formazan, in cell work by metabolically active cells.

The test system of assay [2] is Neuron. Kind of assay: Neuroprotective activity against t-BHP-induced rat cerebellar granule neuronal damage at 100 uM preincubated for 30 mins prior t-BHP challenge measured after 4 hrs by MTT assay (reference value: 49.4%). The class given is functional, cell-based.
Assay [3] in a line: Antioxidant activity assessed as peroxynitrite radical-scavenging activity at 1 to 1000 uM by SIN-1 based chemiluminescence assay. It counts as functional. In a few lines: (§1)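 Peroxynitrite generated from SIN-1 dissolved in 0.1 M PBS. The mix held PBS, luminol, compound or PBS control, and SIN-1 added last to start the reaction; read-out was chemiluminescence.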
For assay [4], the system named is Radical scavenging activity. Description: Antioxidant activity assessed as DPPH radical-scavenging activity at 0.5 to 4 mM by spectrophotometry. It counts as functional. Summed up: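 50 µL methanolic compound solution mixed with 150 µL methanolic DPPH; absorbance at 515 nm followed continuously until stable (50 min); clearance (%) calculated from the control absorbance and the reaction absorbance at 50 min.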

The next assay deals with Platelet. Description: Inhibition of platelet aggregation in New Zealand rabbit platelet rich plasma assessed as maximum platelet aggregation at 2 mM after 8 mins by platelet aggregometry (reference value: 57.3 +/- 8.3%). The class given is functional, Oryctolagus cuniculus. More on the design: scale not given: the % may be the effect or the level left.
Assay [5] in a line: Antioxidant activity assessed as superoxide anion-scavenging activity at 125 to 1000 uM by spectrophotometry. It counts as functional. Summed up:
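Glass-cuvette mix of Tris–HCl buffer (pH 8.2), pyrogallic acid solution (0.16 mmol/L) and test sample at final 125, 250, 500 and 1000 µM; pyrogallol-autoxidation superoxide assay.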

Assay [6] can be described thus: Antioxidant activity assessed as hydroxyl radical-scavenging activity at 1000 uM by monitoring p-NDA bleaching using spectrophotometry. The class given is functional. Summed up: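 Fenton-generated hydroxyl radical from FeSO4 (final 4.0 mM) and freshly prepared H2O2 (7.3 mM). p-NDA was prepared at 1.6 mM in 50 mM NaCl. Compounds were dissolved in double-distilled water at final 125–1000 µM. p-NDA bleaching was followed as absorbance loss at 440 nm over 100 s; clearance (%) was calculated from absorbance at 0 and 100 s.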

Another assay concerns Rattus norvegicus. Description: Neuroprotective activity in Sprague-Dawley rat tMCAO model assessed as reduction in total brain infarct volume at 110 mg/kg, ip after 24 hrs by TTC staining relative to control. It counts as functional. More on the design: scale not given: the % may be the effect or the level left. The conditions noted are these: route intraperitoneal. In a few lines: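 Adult male Sprague–Dawley rats (260–310 g), chloral hydrate anaesthesia; nylon suture occluding right MCA for 2 h, then reperfusion. Only rats with neurological score 2 or 3 used; body temperature held at 37 °C. Dosed ip 2 h after MCAO; saline vehicle controls. Killed after 22 h reperfusion; six 2-mm coronal slices stained with 0.5% TTC, 37 °C, 30 min; infarct volume by image analysis; n = 13/group.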

Assay [7] in a line: Antioxidant activity assessed as peroxynitrite radical-scavenging activity at 1 uM by SIN-1 based chemiluminescence assay. The class given is functional. Summed up: as §1
Assay [8] in a line: Antioxidant activity assessed as peroxynitrite radical-scavenging activity at 1000 uM by SIN-1 based chemiluminescence assay. It counts as functional. Summed up:
as §1

The molecule `CC(C)(C)/[N+]([O-])=C/c1cccc2nccnc12` registered an Activity in the assay with Neuron [1] of 54.8%. In addition, the result (in the assay on Neuron [2]; in [3]) was inactive. Besides, in [4], the result was Active.
On to `CCc1nccnc1/C=[N+](\[O-])C(C)(C)C`, for which the outcome (in the assay on Neuron [1]; in the assay with Neuron [2]; in assay [5]; in assay [3]) was Active. For the same molecule, the Activity in the assay on Neuron [1] (record 2) worked out at 64.6%; in the assay on Platelet, 33.8%.
Take `CCCc1nccnc1/C=[N+](\[O-])C(C)(C)C`: the outcome (with Neuron [1]; in the assay on Neuron [2]; in assay [5]; in assay [3]; in [4]) was Active. The values for the Activity in the assay on Neuron [1] (record 2) and in the assay with Platelet were 66% and 48%, respectively.
For the molecule `CC(C)(C)/[N+]([O-])=C\c1ccccc1`, the result in assay [5] was inactive. Also, the result in [3] and in assay [4] was Active.
For the molecule `CC(=O)Oc1ccccc1C(=O)O` [ASPIRIN], the Activity in the assay on Platelet came to 26.6%.
On to `Cc1nc(C)c(CN(Cc2nc(C)c(C)nc2C)C(C)(C)C)nc1C`, for which the results for the Activity (in the assay with Neuron [1]; in the assay with Platelet; in assay [6]) were 75.5%, 44.3% and 100%, respectively. For the same molecule, the outcome (in the assay with Neuron [2]; in [4]) was Active. Further, the result in assay [5] and in assay [3] was inactive.
Take `Cc1nc(/C=[N+](\[O-])C(C)(C)C)c(C)nc1/C=[N+](\[O-])C(C)(C)C`: the Activity in the assay with Neuron [1] was determined as 80.6%; in the assay on Rattus norvegicus, 65%; in the assay with Platelet, 37.7%; in assay [7], 31.9%; in [8] it was 99.4%. The result (in the assay with Neuron [2]; in assay [5]; in assay [4]) was Active.
In turn, `CC(C)(C)/[N+]([O-])=C/c1cnc2ccccc2n1` displayed an Activity with Neuron [1] of 53.9%. In addition, the result (in the assay on Neuron [2]; in assay [3]) was inactive. In assay [4], the result was Active.
With `Cc1nc(C)c(C)nc1C` [LIGUSTRAZINE], the Activity amounted to 58.4% in the assay with Neuron [1] and 42.9% in the assay with Platelet. Also, the outcome in assay [5] and in assay [3] was inactive. The result in assay [4] was Active.
